Source: ChEMBL document CHEMBL1152489, “Synthesis and biological evaluation of a novel series of 1,5-benzothiazepine derivatives as potential antimicrobial agents” (2009)
Active and inactive are the calls of the source. The calls are words filed in the database; no cut-off is given here.

system: Candida albicans; test: Antifungal activity against Candida albicans ATCC 10231 at 200 ug/disk after 24 hrs by disk diffusion method; assay type: functional; conditions: ATCC 10231, 24 h, read-out: IZ
Procedure, shortened: (§1)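 Disk diffusion on media seeded with the organism. Sterile paper discs (6 mm) carried test compound dissolved in DMSO at 12.5, 50, 100 or 200 µg/disc. DMSO-only discs served as controls. Plates were incubated 24 h at 37 °C. The read-out is the growth-inhibition zone diameter in mm, averaged over three trials (±1 mm).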

SMILES | zone of inhibition at 200 µg/disc [mm]
CC(=O)C1=C(C)Nc2ccccc2SC1c1ccc(O)cc1 (stereo not given) | 17
CC(=O)C1=C(C)Nc2ccccc2SC1c1ccccc1[N+](=O)[O-] (stereo not given) | 16
CC(=O)C1=C(C)Nc2ccccc2SC1c1ccc(F)cc1 (stereo not given) | 20
CC(=O)C1=C(C)Nc2ccccc2SC1c1ccc([N+](=O)[O-])cc1 (stereo not given) | 20
CC(=O)C1=C(C)Nc2ccccc2SC1c1ccccc1Cl (stereo not given) | 15

system: Candida albicans; test: Antifungal activity against Candida albicans ATCC 10231 at 100 ug/disk after 24 hrs by disk diffusion method; assay type: functional; conditions: ATCC 10231, 24 h, read-out: IZ; procedure, shortened: as §1

SMILES | zone of inhibition at 100 µg/disc [mm]
CC(=O)C1=C(C)Nc2ccccc2SC1c1ccc(O)cc1 (stereo not given) | 17
CC(=O)C1=C(C)Nc2ccccc2SC1c1ccccc1[N+](=O)[O-] (stereo not given) | 13
CC(=O)C1=C(C)Nc2ccccc2SC1c1ccc(F)cc1 (stereo not given) | 20
CC(=O)C1=C(C)Nc2ccccc2SC1c1ccc([N+](=O)[O-])cc1 (stereo not given) | 18
CC(=O)C1=C(C)Nc2ccccc2SC1c1ccccc1Cl (stereo not given) | 15

system: Candida albicans; test: Antifungal activity against Candida albicans ATCC 10231 at 50 ug/disk after 24 hrs by disk diffusion method; assay type: functional; conditions: ATCC 10231, 24 h, read-out: IZ; procedure, shortened: as §1

SMILES | zone of inhibition at 50 µg/disc [mm]
CC(=O)C1=C(C)Nc2ccccc2SC1c1ccc(O)cc1 (stereo not given) | 15
CC(=O)C1=C(C)Nc2ccccc2SC1c1ccccc1[N+](=O)[O-] (stereo not given) | 11
CC(=O)C1=C(C)Nc2ccccc2SC1c1ccc(F)cc1 (stereo not given) | 18
CC(=O)C1=C(C)Nc2ccccc2SC1c1ccc([N+](=O)[O-])cc1 (stereo not given) | 16
CC(=O)C1=C(C)Nc2ccccc2SC1c1ccccc1Cl (stereo not given) | 12

system: Staphylococcus aureus; test: Antibacterial activity against Staphylococcus aureus ATCC 25923 at 200 ug/disk after 24 hrs by disk diffusion method; assay type: functional; conditions: ATCC 25923, 24 h, read-out: IZ; procedure, shortened: as §1

SMILES | zone of inhibition at 200 µg/disc [mm]
CC(=O)C1=C(C)Nc2ccccc2SC1c1ccc(O)cc1 (stereo not given) | 10
CC(=O)C1=C(C)Nc2ccccc2SC1c1ccccc1[N+](=O)[O-] (stereo not given) | 12
CC(=O)C1=C(C)Nc2ccccc2SC1c1ccc(F)cc1 (stereo not given) | 10
CC(=O)C1=C(C)Nc2ccccc2SC1c1ccc([N+](=O)[O-])cc1 (stereo not given) | 13
CC(=O)C1=C(C)Nc2ccccc2SC1c1ccccc1Cl (stereo not given) | 9

system: Staphylococcus aureus; test: Antibacterial activity against Staphylococcus aureus ATCC 25923 at 100 ug/disk after 24 hrs by disk diffusion method; assay type: functional; conditions: ATCC 25923, 24 h, read-out: IZ; procedure, shortened: as §1

SMILES | zone of inhibition at 100 µg/disc [mm]
CC(=O)C1=C(C)Nc2ccccc2SC1c1ccc(O)cc1 (stereo not given) | 9.5
CC(=O)C1=C(C)Nc2ccccc2SC1c1ccccc1[N+](=O)[O-] (stereo not given) | 11
CC(=O)C1=C(C)Nc2ccccc2SC1c1ccc(F)cc1 (stereo not given) | 9
CC(=O)C1=C(C)Nc2ccccc2SC1c1ccc([N+](=O)[O-])cc1 (stereo not given) | 12
CC(=O)C1=C(C)Nc2ccccc2SC1c1ccccc1Cl (stereo not given) | 8

system: Staphylococcus aureus; test: Antibacterial activity against Staphylococcus aureus ATCC 25923 at 50 ug/disk after 24 hrs by disk diffusion method; assay type: functional; conditions: ATCC 25923, 24 h, read-out: IZ; procedure, shortened: as §1

SMILES | zone of inhibition at 50 µg/disc [mm]
CC(=O)C1=C(C)Nc2ccccc2SC1c1ccc(O)cc1 (stereo not given) | 7
CC(=O)C1=C(C)Nc2ccccc2SC1c1ccccc1[N+](=O)[O-] (stereo not given) | 8
CC(=O)C1=C(C)Nc2ccccc2SC1c1ccc(F)cc1 (stereo not given) | 7
CC(=O)C1=C(C)Nc2ccccc2SC1c1ccc([N+](=O)[O-])cc1 (stereo not given) | 10
CC(=O)C1=C(C)Nc2ccccc2SC1c1ccccc1Cl (stereo not given) | 8

system: Staphylococcus epidermidis; test: Antibacterial activity against Staphylococcus epidermidis ATCC 26069 at 200 ug/disk after 24 hrs by disk diffusion method; assay type: functional; conditions: ATCC 26069, 24 h, read-out: IZ; procedure, shortened: as §1

SMILES | zone of inhibition at 200 µg/disc [mm]
CC(=O)C1=C(C)Nc2ccccc2SC1c1ccc(O)cc1 (stereo not given) | 12
CC(=O)C1=C(C)Nc2ccccc2SC1c1ccccc1[N+](=O)[O-] (stereo not given) | 10
CC(=O)C1=C(C)Nc2ccccc2SC1c1ccc(F)cc1 (stereo not given) | 11
CC(=O)C1=C(C)Nc2ccccc2SC1c1ccc([N+](=O)[O-])cc1 (stereo not given) | 13
CC(=O)C1=C(C)Nc2ccccc2SC1c1ccccc1Cl (stereo not given) | 9

system: Staphylococcus epidermidis; test: Antibacterial activity against Staphylococcus epidermidis ATCC 26069 at 100 ug/disk after 24 hrs by disk diffusion method; assay type: functional; conditions: ATCC 26069, 24 h, read-out: IZ; procedure, shortened: as §1

SMILES | zone of inhibition at 100 µg/disc [mm]
CC(=O)C1=C(C)Nc2ccccc2SC1c1ccc(O)cc1 (stereo not given) | 11
CC(=O)C1=C(C)Nc2ccccc2SC1c1ccccc1[N+](=O)[O-] (stereo not given) | 9
CC(=O)C1=C(C)Nc2ccccc2SC1c1ccc(F)cc1 (stereo not given) | 11
CC(=O)C1=C(C)Nc2ccccc2SC1c1ccc([N+](=O)[O-])cc1 (stereo not given) | 12
CC(=O)C1=C(C)Nc2ccccc2SC1c1ccccc1Cl (stereo not given) | 7.5

system: Staphylococcus epidermidis; test: Antibacterial activity against Staphylococcus epidermidis ATCC 26069 at 50 ug/disk after 24 hrs by disk diffusion method; assay type: functional; conditions: ATCC 26069, 24 h, read-out: IZ; procedure, shortened: as §1

SMILES | zone of inhibition at 50 µg/disc [mm]
CC(=O)C1=C(C)Nc2ccccc2SC1c1ccc(O)cc1 (stereo not given) | 11
CC(=O)C1=C(C)Nc2ccccc2SC1c1ccccc1[N+](=O)[O-] (stereo not given) | 7
CC(=O)C1=C(C)Nc2ccccc2SC1c1ccc(F)cc1 (stereo not given) | 10
CC(=O)C1=C(C)Nc2ccccc2SC1c1ccc([N+](=O)[O-])cc1 (stereo not given) | 10
CC(=O)C1=C(C)Nc2ccccc2SC1c1ccccc1Cl (stereo not given) | 7.5

system: Escherichia coli; test: Antibacterial activity against Escherichia coli ATCC 44752 at 200 ug/disk after 24 hrs by disk diffusion method; assay type: functional, organism-based; conditions: not given; procedure, shortened: as §1

SMILES | inhibition zone (IZ)
CC(=O)C1=C(C)Nc2ccccc2SC1c1ccc(O)cc1 (stereo not given) | inactive
CC(=O)C1=C(C)Nc2ccccc2SC1c1ccccc1[N+](=O)[O-] (stereo not given) | inactive
CC(=O)C1=C(C)Nc2ccccc2SC1c1ccc(F)cc1 (stereo not given) | inactive
CC(=O)C1=C(C)Nc2ccccc2SC1c1ccc([N+](=O)[O-])cc1 (stereo not given) | inactive
CC(=O)C1=C(C)Nc2ccccc2SC1c1ccccc1Cl (stereo not given) | inactive

system: Escherichia coli; test: Antibacterial activity against Escherichia coli ATCC 44752 at 100 ug/disk after 24 hrs by disk diffusion method; assay type: functional, organism-based; conditions: not given; procedure, shortened: as §1

SMILES | inhibition zone (IZ)
CC(=O)C1=C(C)Nc2ccccc2SC1c1ccc(O)cc1 (stereo not given) | inactive
CC(=O)C1=C(C)Nc2ccccc2SC1c1ccccc1[N+](=O)[O-] (stereo not given) | inactive
CC(=O)C1=C(C)Nc2ccccc2SC1c1ccc(F)cc1 (stereo not given) | inactive
CC(=O)C1=C(C)Nc2ccccc2SC1c1ccc([N+](=O)[O-])cc1 (stereo not given) | inactive
CC(=O)C1=C(C)Nc2ccccc2SC1c1ccccc1Cl (stereo not given) | inactive

system: Escherichia coli; test: Antibacterial activity against Escherichia coli ATCC 44752 at 50 ug/disk after 24 hrs by disk diffusion method; assay type: functional, organism-based; conditions: not given; procedure, shortened: as §1

SMILES | inhibition zone (IZ)
CC(=O)C1=C(C)Nc2ccccc2SC1c1ccc(O)cc1 (stereo not given) | inactive
CC(=O)C1=C(C)Nc2ccccc2SC1c1ccccc1[N+](=O)[O-] (stereo not given) | inactive
CC(=O)C1=C(C)Nc2ccccc2SC1c1ccc(F)cc1 (stereo not given) | inactive
CC(=O)C1=C(C)Nc2ccccc2SC1c1ccc([N+](=O)[O-])cc1 (stereo not given) | inactive
CC(=O)C1=C(C)Nc2ccccc2SC1c1ccccc1Cl (stereo not given) | inactive
